Results reported in ChEMBL document CHEMBL3351370, “Straightforward entry to pyrido[2,3-d]pyrimidine-2,4(1H,3H)-diones and their ADME properties” (Bioorg Med Chem, 2014).
Converted amounts (≈) assume the structure as drawn.

What was measured:
[1] = tested on: Liver microsome; experiment: Stability in human liver microsomes assessed as metabolite formation at 8 uM at 37 degC in absence of NADPH and glucose-6-phosphate; assay type: ADME
In short: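 Negative control. Compound 8 µM with pooled human liver microsomes (45 donors, 0.5 mg protein/ml) in 0.1 M phosphate buffer pH 7.4 with 3 mM MgCl₂, without NADPH and glucose-6-phosphate. 37 °C, 350 rpm. Aliquots taken at 0, 10, 20 and 30 min and quenched in acetonitrile. Parent compound measured by HPLC (UV or fluorescence).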

[2] = tested on: Liver microsome; experiment: Stability in human liver microsomes assessed as metabolite formation at 8 uM at 37 degC in presence of NADPH and glucose-6-phosphate; assay type: ADME
In short: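 Compound 8 µM with pooled human liver microsomes (45 donors, 0.5 mg protein/ml) in 0.1 M phosphate buffer pH 7.4 with 3 mM MgCl₂. Started by adding NADPH (1 mM) and glucose-6-phosphate (3 mM). 37 °C, 350 rpm. Aliquots at 0, 10, 20 and 30 min quenched in acetonitrile. Parent compound measured by HPLC-UV/fluorescence as % remaining; Clint from in vitro t1/2 method, scaled to human hepatic Clint.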

[3] = Thermodynamic solubility in FaSSIF medium after 24 hrs by UV detection and HPLC method; assay type: physicochemical; details: read-out: Therm_solubility
In short: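 Excess solid added to FaSSIF (SIF powder in phosphate buffer), shaken 24 h at 175 rpm and 37 °C, then centrifuged at 20,817g for 15 min. Supernatant quantified by HPLC with UV detection. n = 3.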

[4] = Apparent permeability in human Caco2 cells; assay type: ADME, cell-based; details: Caco-2

CC(C)CCn1c(=O)c2cccnc2n(CCC(C)C)c1=O
Stability [1]: Stable | Drug metabolism [2]: metabolite_detected

CC(C)CCNC(=O)c1cccnc1NCCC(C)C
Stability [1]: Stable | Stability [2]: Stable

CCCn1c(=O)c2cccnc2n(CCC)c1=O
Stability [1]: Stable | Stability [2]: Stable

C=CCNC(=O)c1cccnc1NC(C)(C)CC(C)(C)C
Stability [1]: Stable | Drug metabolism [2]: metabolite_detected

C=CCn1c(=O)c2cccnc2n(C2CCCCC2)c1=O
Stability [1]: Stable | Stability [2]: Stable

C=CCOC(=O)c1cccnc1NC12CC3CC(CC(C3)C1)C2
solubility thermodynamic at 24 h [3]: 20.7 µM (≈ 6.47 µg/mL) | Stability [1]: Stable | Drug metabolism [2]: metabolite_detected | Papp [4]: 1.2 ×10⁻⁶ cm/s

C=CCn1c(=O)c2cccnc2n(CC=C)c1=O
Stability [1]: Stable | Stability [2]: Stable

C=CCNC(=O)c1cccnc1NCC=C
Stability [1]: Stable | Stability [2]: Stable

O=C(NC1CCCCC1)c1cccnc1NC1CCCCC1
Stability [1]: Stable | Drug metabolism [2]: metabolite_detected

COc1ccc2c(c1)c(CC(=O)O)c(C)n2C(=O)c1ccc(Cl)cc1 [INDOMETHACIN]
Papp [4]: 93.3 ×10⁻⁶ cm/s

O=c1c2cccnc2n(Cc2ccccc2)c(=O)n1Cc1ccccc1
Stability [1]: Stable | Stability [2]: Stable
